Test results published in ChEMBL document CHEMBL3046167, “Activity of meadowfoam (Limnanthes alba) seed meal glucolimnanthin degradation products against soilborne pathogens” (J Agric Food Chem, 2012).
≈ marks a conversion by molar mass, not a printed value. Calls of active or inactive are those of the source. The rule behind the calls is not given here.

How the values were obtained:
[1] = system: Globisporangium irregulare; experiment: Antiparasitic activity against Pythium irregulare assessed as culture diameter at 0.75 mg/ml after 24 hr; type: functional
Outline: (§1)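 P. irregulare: 3-mm agar plugs from 1-week cultures (20 °C, dark) were placed in wells with water plus test solution in DMSO (final 2% DMSO). Exposure was 24 h at 25 °C in the dark. Plugs were then rinsed, blotted and placed on PDA with 250 mg/L ampicillin. Colony diameter was measured after 48 h at 20 °C, excluding dead plugs, and expressed as % of the water control. EC50 was derived by regression. Eight wells per concentration.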

[2] = system: Globisporangium irregulare; experiment: Antiparasitic activity against Pythium irregulare assessed as culture diameter at 0.5 mg/ml after 24 hr; type: functional; outline: as §1
[3] = system: Globisporangium irregulare; experiment: Antiparasitic activity against Pythium irregulare assessed as culture diameter at 0.3 mg/ml after 24 hr; type: functional; outline: as §1
[4] = system: Globisporangium irregulare; experiment: Antiparasitic activity against Pythium irregulare assessed as culture diameter at 0.15 mg/ml after 24 hr; type: functional; outline: as §1
[5] = system: Globisporangium irregulare; experiment: Antiparasitic activity against Pythium irregulare assessed as culture diameter at 0.05 mg/ml after 24 hr; type: functional; outline: as §1
[6] = system: Globisporangium irregulare; experiment: Antiparasitic activity against Pythium irregulare assessed as culture diameter after 24 hr; type: functional, organism-based; outline: as §1
[7] = system: Globisporangium irregulare; experiment: Antiparasitic activity against Pythium irregulare assessed as culture diameter at <= 0.3 mg/ml after 24 hr; type: functional, organism-based; outline: as §1
[8] = system: Meloidogyne hapla; experiment: Antiparasitic activity against Meloidogyne hapla J2 assessed as larvicidal activity for 24 hr measured after replacement with water; type: functional, organism-based; details: J2, 24 h
Outline: (§2)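 M. hapla J2 (tomato-cultured isolate) in 96-well plates, 40–60 J2 per well in water with test solution in DMSO (final DMSO 2% v/v). Incubated covered in the dark at 25 °C for 24 h, then mortality scored visually. Compounds were then removed and replaced with water, and mortality was rescored after another 24 h. EC50 was taken from dose-response regression. Eight wells per concentration; experiments were run at least twice.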

[9] = system: Meloidogyne hapla; experiment: Antiparasitic activity against Meloidogyne hapla J2 assessed as larvicidal activity after 24 hr; type: functional, organism-based; details: J2, 24 h; outline: as §2
[10] = system: Verticillium dahliae; experiment: Antiparasitic activity against Verticillium dahliae assessed as culture diameter after 24 hr; type: functional, organism-based
Outline: (§3)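 V. dahliae: 3-mm plugs from 3-week cultures (20 °C, dark) were exposed for 24 h at 25 °C in wells of water with 2% DMSO and test compound. Plugs were then rinsed, blotted and plated on PDA with 250 mg/L ampicillin. Diameter was measured after 1 week at 20 °C, excluding non-growing plugs, and expressed as % of the water control. Eight wells per concentration.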

[11] = system: Globisporangium irregulare; experiment: Antiparasitic activity against Pythium irregulare assessed as culture morality after 24 hr; type: functional, organism-based
Outline: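 P. irregulare plugs were exposed in wells to compounds in 2% DMSO for 24 h at 25 °C, then rinsed and plated on ampicillin-amended PDA. Plugs failing to grow were counted as dead, giving percentage mortality per treatment. EC50 was estimated from dose-response regression. Eight replicate wells per concentration; experiments were run at least twice.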

[12] = system: Verticillium dahliae; experiment: Antiparasitic activity against Verticillium dahliae assessed as culture diameter at 0.2 mg/ml after 24 hr; type: functional; outline: as §3
[13] = system: Verticillium dahliae; experiment: Antiparasitic activity against Verticillium dahliae assessed as culture diameter at 0.1 mg/ml after 24 hr; type: functional; outline: as §3
[14] = system: Verticillium dahliae; experiment: Antiparasitic activity against Verticillium dahliae assessed as culture diameter at 0.08 mg/ml after 24 hr; type: functional; outline: as §3
[15] = system: Verticillium dahliae; experiment: Antiparasitic activity against Verticillium dahliae assessed as culture diameter at 0.05 mg/ml after 24 hr; type: functional; outline: as §3
[16] = system: Verticillium dahliae; experiment: Antiparasitic activity against Verticillium dahliae assessed as culture diameter at 0.03 mg/ml after 24 hr; type: functional; outline: as §3
[17] = system: Verticillium dahliae; experiment: Antiparasitic activity against Verticillium dahliae assessed as culture diameter at 0.02 mg/ml after 24 hr; type: functional; outline: as §3
[18] = system: Verticillium dahliae; experiment: Antiparasitic activity against Verticillium dahliae assessed as culture diameter at 0.01 mg/ml after 24 hr; type: functional; outline: as §3
[19] = system: Verticillium dahliae; experiment: Antiparasitic activity against Verticillium dahliae assessed as culture diameter at 0.005 mg/ml after 24 hr; type: functional; outline: as §3
[20] = system: Verticillium dahliae; experiment: Antiparasitic activity against Verticillium dahliae assessed as culture diameter at 0.001 mg/ml after 24 hr; type: functional; outline: as §3
[21] = system: Globisporangium irregulare; experiment: Antiparasitic activity against Pythium irregulare assessed as culture diameter at 0.2 mg/ml after 24 hr; type: functional; outline: as §1
[22] = system: Globisporangium irregulare; experiment: Antiparasitic activity against Pythium irregulare assessed as culture diameter at 0.1 mg/ml after 24 hr; type: functional; outline: as §1
[23] = system: Globisporangium irregulare; experiment: Antiparasitic activity against Pythium irregulare assessed as culture diameter at 0.075 mg/ml after 24 hr; type: functional; outline: as §1
[24] = system: Globisporangium irregulare; experiment: Antiparasitic activity against Pythium irregulare assessed as culture diameter at 0.025 mg/ml after 24 hr; type: functional; outline: as §1

Work on `COc1cccc(CC(N)=S)c1` yielded a mortality at 750 µg/mL [1] of 0%, a mortality at 500 µg/mL [2] of 0% and a mortality at 300 µg/mL [3] of 0%. For the same compound, the mortality at 150 µg/mL [4] was 0%, the mortality at 50 µg/mL [5] was 0% and the EC50 [6] was 750 µg/mL (≈ 4140 µM). For the same compound, the Activity [7] was “inactive”, the EC50 [8] was 584 µg/mL (≈ 3220 µM) and the EC50 [9] was 245 µg/mL (≈ 1350 µM).
In the case of `COc1cccc(CN=C=S)c1` [3-METHOXYBENXYL ISOTHIOCYANATE], the EC50 [10] is reported as 100 µg/mL (≈ 558 µM), the EC50 [11] is reported as 50 µg/mL (≈ 279 µM) and the mortality at 200 µg/mL [12] is reported as 69%. The mortality at 100 µg/mL [13] was 50%, the mortality at 80 µg/mL [14] was 7% and the mortality at 50 µg/mL [15] was 19%. The mortality at 30 µg/mL [16] was 0%, the mortality at 20 µg/mL [17] was 0% and the mortality at 10 µg/mL [18] was 0%. For the same compound, the mortality at 5 µg/mL [19] was 0%, the mortality at 1 µg/mL [20] was 0% and the mortality at 200 µg/mL [21] was 88%. The mortality at 150 µg/mL [4] was 88%, the mortality at 100 µg/mL [22] was 63% and the mortality at 75 µg/mL [23] was 56%. It also gave a mortality at 50 µg/mL [5] of 54%, a mortality at 25 µg/mL [24] of 0% and an EC50 [8] of 3 µg/mL (≈ 16.7 µM). It also gave an EC50 [9] of 2 µg/mL (≈ 11.2 µM).
